# High-throughput results: PubChem BioAssay, several laboratories
# KCNK9 block = human KCNK9 channel inhibition | AID 488922 | B-score at 10 µM | Q9NPC2 | HEK293 KCNK9, FluxOR thallium flux fluorescence; hits give low values | actives 1.2% (n = 310,000);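 active = ratio B-score over 3 SD below the library mean, with starting fluorescence within 5 SD of its mean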;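 also: negative B-score means less thallium flux so channel inhibition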
# Target sequence (Q9NPC2 whole entry, looked up): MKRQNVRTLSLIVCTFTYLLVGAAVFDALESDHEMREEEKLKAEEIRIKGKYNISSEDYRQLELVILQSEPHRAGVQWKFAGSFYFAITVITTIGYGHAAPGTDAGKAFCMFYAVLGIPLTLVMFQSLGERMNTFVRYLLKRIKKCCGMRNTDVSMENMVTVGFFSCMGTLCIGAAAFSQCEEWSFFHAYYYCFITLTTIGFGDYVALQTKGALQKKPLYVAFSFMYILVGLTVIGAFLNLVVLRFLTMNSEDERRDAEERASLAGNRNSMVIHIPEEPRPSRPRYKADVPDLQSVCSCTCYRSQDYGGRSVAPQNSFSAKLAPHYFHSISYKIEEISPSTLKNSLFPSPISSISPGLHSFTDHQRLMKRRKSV
# hERG rescue = shields human hERG channel from block by proarrhythmic agents | Q12809 | activation (rescue from dofetilide block), less the hit threshold, % at 10 µM | actives 0.51% (n = 310,000) | CHO-hERG, FluxOR thallium flux, dofetilide IC70 present;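 active = activation above the mean of controls blocked by dofetilide plus 5 SD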;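 also: thallium influx through hERG after potassium depolarization seen as dye fluorescence rise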
# KCNQ1 block = inhibitors of human KCNQ1 potassium channel. CHO-K1 KCNQ1, FluxOR thallium flux fluorescence; hits give high values. AID 2642. P51787. actives 1.3% (n = 310,000). B-score at 10 µM;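 active = compounds whose thallium flux B-score, printed positive for inhibition, exceeds three library SD while starting fluorescence stays within three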;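 also: channel opened by potassium depolarization with thallium stimulus after 20 min compound exposure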
# KCNK3 block = human KCNK3 channel inhibition, primary screen; CHO-KCNK3 thallium flux, FluxOR fluorescence; hits give low values; B-score at 10 µM; actives 0.84% (n = 340,000);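 active = B-score under library mean minus 4 SD, starting fluorescence ratio at most library mean plus 5 SD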;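 also: more negative B-score means stronger inhibition of thallium flux through KCNK3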
# PHOSPHO1 block = blocks human PHOSPHO1 phosphatase activity | recombinant PHOSPHO1, absorbance phosphatase assay | inhibition, % at 13.3 µM | actives 1.1% (n = 290,000); in the data active = inhibition above about 60%
# KCNQ1 pot = potentiates or activates the human KCNQ1 potassium channel | P51787 | B-score at 10 µM | CHO-K1 KCNQ1, thallium flux FluxOR fluorescence; hits give high values | AID 2648 | actives 0.35% (n = 310,000);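 active = fluorescence ratio B-score, a plate-corrected score, at least three library SD, with initial intensity B-score within 5 SD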
#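 Doses: Single concentration per compound, DMSO matched to controls | Test system: KCNQ1-transfected CHO-K1 cells | Timing: 90 min dye loading and 20 min compound exposure, both at room temperature | Measured by: Kinetic FluxOR thallium fluorescence, 10-s 1-Hz baseline, 110-s post-stimulus read | Medium: Assay buffer with matched DMSO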
# * = called active by the depositor; i = inactive; . = no result shown. This is a sample that favours compounds with a hit; in the whole collection about 4% have one here.
SMILES,KCNK9 block,hERG rescue,KCNQ1 block,KCNK3 block,PHOSPHO1 block,KCNQ1 pot
Cc1ccc(S(=O)(=O)Nc2cc(-c3nn(C)c(=O)c4ccccc34)ccc2N2CCOCC2)cc1,i,-8,i,i,-1,i
CCOc1ccc2[nH]cc(S(=O)(=O)c3ccc(Cl)cc3)c(=O)c2c1,i,-11,i,i,45,i
O=C(COC(=O)C1CCN(S(=O)(=O)c2cccs2)CC1)c1cc2ccccc2o1,-7.8*,-9,i,i,3,i
O=C(CSc1ccc(-c2ccc(Br)cc2)nn1)N1CCOCC1,i,5.0*,i,i,-18,i
CCN(CC)c1ccc(NC(=O)CN2CCN(S(=O)(=O)c3cc(Cl)ccc3OC)CC2)cc1,i,-8,i,i,93*,i
CC(C)(C)NC(=O)C(=O)NNC(=O)c1cccc(Br)c1,i,23*,i,i,2,18*
COc1ccc(-n2nc(C(=O)NCC(=O)N3CCN(c4ccccn4)CC3)c3ccccc3c2=O)cc1Cl,i,-5,i,i,-36,i
Cc1ccc(-n2c(C)nc3c(cnn3-c3ccc(F)cc3)c2=O)cc1C,i,-3,i,i,2,i
Cc1cc(NC(=O)COC(=O)CCS(=O)(=O)c2ccc(Cl)cc2)no1,i,-7,i,i,31,i
S=c1[nH]nc(COc2ccc(Cl)cc2)o1,i,-12,i,i,103*,i
CCN(CC)CCCNC(=O)c1cn(-c2cccc(OC)c2)c(=O)c2ccccc12,i,5.0*,i,i,38,i
Cc1ccccc1OCc1nc2ccccc2c(=O)n1/N=C/c1cn[nH]c1-c1ccccc1,i,-13,i,i,-12,i
O=C(CSc1ccc(Cl)cc1)N/N=C/c1cccnc1,i,8.2*,i,i,40,i
CCCc1cc(C(=O)NNC(=S)Nc2cccc(C)c2)cs1,i,3,i,i,18,i
CCOc1ncccc1C(=O)OCC(=O)c1ccccc1,i,-13,i,i,47,i
CC[C@@H](C)[C@@H](C(=O)N1CCNCC1)n1cc(CCC(=O)O)nn1,i,-5,i,i,9,i
OCCN(CCO)c1ccc(C(c2ccc(Cl)cc2)c2ccc(N(CCO)CCO)cc2Cl)c(Cl)c1,i,-4,i,i,-16,8*
CS/C(=N\S(=O)(=O)c1cccs1)NC(=O)CSc1nc2ccccc2s1,i,-13,i,i,100*,i
C[C@H](NS(=O)(=O)OCC(Cl)(Cl)Cl)C1CC1c1ccccc1 (some centres undefined),i,-10,6*,i,-13,i
O=C(CNCCc1ccc(Cl)cc1Cl)NCc1ccco1,i,-2,i,i,63*,i
Cc1cccc(/C=C2/S/C(=N/N=C3\CC4CCC3(C)C4(C)C)NC2=O)c1 (centres undefined),i,14*,i,i,8,18*
CN1c2ccccc2C(=O)/C(=C\Nc2ccc(F)cc2F)S1(=O)=O,i,-3,i,i,20,i
O=C(O)c1ccc(N2CCOCC2)c(N2C(=O)C3C4C=CC(C4)C3C2=O)c1 (centres undefined),i,-3,i,i,62*,i
Cc1ccc(C(=O)N2CCN(C)CC2)cc1S(=O)(=O)N1CCOCC1,i,-3,i,i,46,i
Cc1cc(C)n(CCc2nc(-c3ccco3)cs2)n1,i,-6,i,i,41,i
SMILES,KCNK9 block,hERG rescue,KCNQ1 block,KCNK3 block,PHOSPHO1 block,KCNQ1 pot
Cc1ccc(OC(C)C(=O)Nc2ccc(S(=O)(=O)Nc3nccs3)cc2)cc1 (centres undefined),i,-12,i,i,.,i
O=C(NC1CCCCCC1)C1Cc2ccccc2CN1C(=O)c1ccco1 (centres undefined),i,-3,i,i,-10,i
Cc1sc(NC(=O)c2ccccc2)c(C(c2ccc(Cl)cc2)N2CCN(CCO)CC2)c1C (centres undefined),i,-2,i,i,8,i
CC(C)(C)OC(=O)N1CCC(CC2CC(c3ccccc3)=NO2)(C(=O)O)CC1 (centres undefined),i,-4,i,i,.,i
S=c1[nH]nc(-c2ccc3ccccc3n2)o1,i,-8,i,i,89*,i
COc1cccc(CNC(=O)c2nnn(CC(=O)Nc3c(C)cccc3C)c2N)c1,i,-6,i,i,34,i
CN1CCN(S(=O)(=O)c2ccc(NC(=O)c3cccs3)cc2)CC1,i,-4,i,i,12,i
c1ccc2c(c1)ncn2Cc1nnc2sc(-c3ccc4c(c3)OCO4)nn12,i,-3,i,i,67*,i
COc1ccc(C(C)NC(=S)NC2CCCC2)cc1OC (centres undefined),i,-8,i,i,1,i
COc1cccc(CN(C)C(=S)Nc2ccc(C)c(C)c2)c1,i,4.7*,i,i,-5,i
Cc1ccccc1Oc1ccc2c(c1)[C@@H]1C[C@H]3[C@@H](C(=O)N1CC2)[C@H](C)ON3C,.,.,.,i,.,.
COc1coc(C(O)CN)cc1=O (centres undefined),i,-9,i,i,7,i
CCCC1=NN(C(=O)C(=O)Nc2ccc(Br)cc2)C(O)(C(F)(F)F)C1 (centres undefined),i,-9,i,i,14,i
COc1cc(/C=C(\C#N)c2nc3ccccc3s2)cc([N+](=O)[O-])c1O,i,-17,6*,i,18,i
COc1ccc2oc(C(=O)N(Cc3ccco3)Cc3cccs3)c(C)c2c1,i,-17,9*,i,.,i
O=C(O)CN1C(=O)/C(=C\c2cccc(OCc3ccc(F)cc3)c2)SC1=S,i,-4,i,i,48,i
O=C(O)c1ccc(N=NNc2cccc([N+](=O)[O-])c2)cc1,i,-1,i,i,24,i
Cc1c(-n2c(-c3ccccc3)nc3ccccc3c2=O)c(=O)n(-c2ccccc2)n1C,i,-11,i,i,60*,i
O=C(NC(Cc1ccccc1)C(=O)O)/C(=C\c1ccc(F)cc1)NC(=O)c1ccccc1 (centres undefined),i,-3,i,i,50,i
CCCC(=O)Nc1sc(C(=O)OC)c(C)c1C(N)=O,i,-2,i,i,77*,i
CC(C)n1c(=S)[nH]c2ccccc21,i,-2,i,i,84*,i
